Data reported in ChEMBL document CHEMBL4689842, “EUbOPEN Chemogenomics Library wave 1” (2021).
“And” between values parts separate entries of the source, which are not always exact repeats. Identical values can stand only once.

Test system: HEK-293T
Assay: Multiplex assay against HEK293T;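 as to Population Tubulin-Different-Phenotype (%): share of the cells with healthy nuclei that show this phenotype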
Format: toxicity, cell-based
Conditions: human
Procedure, shortened: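 Values for tubulin, mitochondrial-mass and membrane-permeability phenotypes are per cents of cells with healthy nuclei. These cells were identified by CellPathfinder machine-learning gating of live cells that had been stained at seeding with Hoechst33342, BioTracker Green Microtubule Cytoskeleton Dye, MitoTracker Red and Annexin V Alexa Fluor 680 and imaged on a CQ1 microscope at 37°C and 5% CO2 after compound addition. The gating first set Hoechst high-intensity objects apart from normal cells, then split normal cells into healthy, pyknosed or fragmented nuclei, and pyknosed cells into mitotic or apoptotic.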

[1] = 12 h, 10 µM, compound concentration 10 uM, replicate 1
[2] = 12 h, 10 µM, compound concentration 10 uM, replicate 2
[3] = 24 h, 10 µM, compound concentration 10 uM, replicate 1
[4] = 24 h, 10 µM, compound concentration 10 uM, replicate 2
[5] = 12 h, 1 µM, compound concentration 1 uM, replicate 1
[6] = 12 h, 1 µM, compound concentration 1 uM, replicate 2
[7] = 24 h, 1 µM, compound concentration 1 uM, replicate 1
[8] = 24 h, 1 µM, compound concentration 1 uM, replicate 2
[9] = 48 h, 10 µM, compound concentration 10 uM, replicate 1
[10] = 48 h, 10 µM, compound concentration 10 uM, replicate 2

CN1C(=O)c2sccc2N(C)c2nc(Nc3ccc(S(N)(=O)=O)cc3)ncc21
Population Apoptotic (%) [1]: 16% and 18%
Population Fragmented Nuclei (%) [1]: 26% and 12%
Population Healthy Nuclei (%) [1]: 60% and 76%
Population Hoechst High Intensity Objects (%) [1]: 18% and 7%
Population Membrane Permeable-Phenotype (%) [1]: 4% and 3%
Population Mitochondria Different-Phenotype (%) [1]: 4% and 2%
Population Mitotic Cells (%) [1]: 83% and 81%
Population Normal (%) [1]: 81% and 92%
Population Pyknosed Nuclei (%) [1]: 13% and 11%
Population Tubulin-Different-Phenotype (%) [1]: 0%
Total Cell Count [1]: 672 and 727
Population Apoptotic (%) [2]: 8% and 7%
Population Fragmented Nuclei (%) [2]: 8% and 4%
Population Healthy Nuclei (%) [2]: 86% and 85%
Population Hoechst High Intensity Objects (%) [2]: 1% and 2%
Population Membrane Permeable-Phenotype (%) [2]: 1% and 0%
Population Mitochondria Different-Phenotype (%) [2]: 7% and 9%
Population Mitotic Cells (%) [2]: 91% and 92%
Population Normal (%) [2]: 98% and 97%
Population Pyknosed Nuclei (%) [2]: 4% and 10%
Population Tubulin-Different-Phenotype (%) [2]: 4% and 1%
Total Cell Count [2]: 1564 and 1180
Population Apoptotic (%) [3]: 19% and 15%
Population Fragmented Nuclei (%) [3]: 14% and 20%
Population Healthy Nuclei (%) [3]: 79% and 69%
Population Membrane Permeable-Phenotype (%) [3]: 5%
Population Mitochondria Different-Phenotype (%) [3]: 2% and 3%
Population Mitotic Cells (%) [3]: 80% and 84%
Population Normal (%) [3]: 95% and 82%
Population Pyknosed Nuclei (%) [3]: 6% and 10%
Population Tubulin-Different-Phenotype (%) [3]: 1%
Total Cell Count [3]: 894 and 614
Population Apoptotic (%) [4]: 6% and 4%
Population Fragmented Nuclei (%) [4]: 25% and 12%
Population Healthy Nuclei (%) [4]: 71% and 80%
Population Hoechst High Intensity Objects (%) [4]: 2%
Population Membrane Permeable-Phenotype (%) [4]: 3% and 1%
Population Mitochondria Different-Phenotype (%) [4]: 1%
Population Mitotic Cells (%) [4]: 93% and 95%
Population Normal (%) [4]: 97%
Population Pyknosed Nuclei (%) [4]: 2% and 7%
Population Tubulin-Different-Phenotype (%) [4]: 4% and 2%
Total Cell Count [4]: 2712 and 1180

COc1cc2nccc(Oc3ccc(NC(=O)Nc4cc(C)on4)c(Cl)c3)c2cc1OC.O
Population Apoptotic (%) [5]: 28% and 23%
Population Fragmented Nuclei (%) [5]: 14%
Population Healthy Nuclei (%) [5]: 55% and 71%
Population Hoechst High Intensity Objects (%) [5]: 12% and 10%
Population Mitotic Cells (%) [5]: 72% and 76%
Population Normal (%) [5]: 87% and 89%
Population Pyknosed Nuclei (%) [5]: 30% and 14%
Total Cell Count [5]: 660 and 667
Population Apoptotic (%) [6]: 18% and 12%
Population Fragmented Nuclei (%) [6]: 3% and 9%
Population Healthy Nuclei (%) [6]: 86%
Population Hoechst High Intensity Objects (%) [6]: 2%
Population Mitotic Cells (%) [6]: 81% and 87%
Population Normal (%) [6]: 97%
Population Pyknosed Nuclei (%) [6]: 10% and 4%
Total Cell Count [6]: 918 and 1845
Population Apoptotic (%) [1]: 82%
Population Fragmented Nuclei (%) [1]: 11%
Population Healthy Nuclei (%) [1]: 21%
Population Hoechst High Intensity Objects (%) [1]: 13%
Population Membrane Permeable-Phenotype (%) [1]: 2%
Population Mitochondria Different-Phenotype (%) [1]: 100%
Population Mitotic Cells (%) [1]: 17%
Population Normal (%) [1]: 86%
Population Tubulin-Different-Phenotype (%) [1]: 97%
Total Cell Count [1]: 260
Population Apoptotic (%) [2]: 59%
Population Fragmented Nuclei (%) [2]: 3%
Population Healthy Nuclei (%) [2]: 30%
Population Hoechst High Intensity Objects (%) [2]: 1%
Population Membrane Permeable-Phenotype (%) [2]: 8%
Population Mitochondria Different-Phenotype (%) [2]: 88%
Population Mitotic Cells (%) [2]: 40%
Population Normal (%) [2]: 98%
Population Pyknosed Nuclei (%) [2]: 66%
Population Tubulin-Different-Phenotype (%) [2]: 94%
Total Cell Count [2]: 226
Population Apoptotic (%) [7]: 39% and 22%
Population Fragmented Nuclei (%) [7]: 14% and 17%
Population Healthy Nuclei (%) [7]: 63% and 74%
Population Hoechst High Intensity Objects (%) [7]: 11% and 8%
Population Membrane Permeable-Phenotype (%) [7]: 10%
Population Mitotic Cells (%) [7]: 60% and 77%
Population Normal (%) [7]: 88% and 92%
Population Pyknosed Nuclei (%) [7]: 22% and 8%
Total Cell Count [7]: 680 and 875
Population Healthy Nuclei (%) [8]: 89% and 68%
Population Hoechst High Intensity Objects (%) [8]: 4% and 3%
Population Membrane Permeable-Phenotype (%) [8]: 14% and 8%
Population Mitotic Cells (%) [8]: 81% and 95%
Population Normal (%) [8]: 95% and 96%
Population Apoptotic (%) [3]: 89%
Population Fragmented Nuclei (%) [3]: 12%
Population Healthy Nuclei (%) [3]: 30%
Population Hoechst High Intensity Objects (%) [3]: 14%
Population Membrane Permeable-Phenotype (%) [3]: 3%
Population Mitochondria Different-Phenotype (%) [3]: 100%
Population Mitotic Cells (%) [3]: 10%
Population Normal (%) [3]: 85%
Population Pyknosed Nuclei (%) [3]: 56%
Population Tubulin-Different-Phenotype (%) [3]: 100%
Total Cell Count [3]: 253
Population Apoptotic (%) [4]: 76%
Population Fragmented Nuclei (%) [4]: 2%
Population Healthy Nuclei (%) [4]: 50%
Population Hoechst High Intensity Objects (%) [4]: 1%
Population Membrane Permeable-Phenotype (%) [4]: 2%
Population Mitochondria Different-Phenotype (%) [4]: 98%
Population Mitotic Cells (%) [4]: 23%
Population Normal (%) [4]: 98%
Population Pyknosed Nuclei (%) [4]: 47%
Population Tubulin-Different-Phenotype (%) [4]: 97%
Total Cell Count [4]: 258
Population Apoptotic (%) [9]: 73%
Population Fragmented Nuclei (%) [9]: 14%
Population Healthy Nuclei (%) [9]: 40%
Population Hoechst High Intensity Objects (%) [9]: 11%
Population Membrane Permeable-Phenotype (%) [9]: 2%
Population Mitochondria Different-Phenotype (%) [9]: 96%
Population Mitotic Cells (%) [9]: 26%
Population Normal (%) [9]: 88%
Population Pyknosed Nuclei (%) [9]: 45%
Population Tubulin-Different-Phenotype (%) [9]: 98%
Total Cell Count [9]: 272
Population Apoptotic (%) [10]: 83%
Population Fragmented Nuclei (%) [10]: 3%
Population Healthy Nuclei (%) [10]: 72%
Population Hoechst High Intensity Objects (%) [10]: 2%
Population Membrane Permeable-Phenotype (%) [10]: 1%
Population Mitochondria Different-Phenotype (%) [10]: 91%
Population Mitotic Cells (%) [10]: 16%
Population Normal (%) [10]: 97%
Population Pyknosed Nuclei (%) [10]: 23%
Total Cell Count [10]: 292
